Results: PMC3159820 (Journal of immunology (Baltimore, Md. : 1950), 2011)

System: T cell hybridoma HH8
Assay: Activation of T cell hybridoma HH8 by PT-gluten
Type: cell-based, mouse
Details: HH8 and DB4, in words
How it was run: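 Irradiated (8,000 rads) T2DM cells (100,000) retrovirally expressing DQ2 WT or mutant co-cultured 16-24 h with HH8 hybridoma (100,000) and titrated PT-gluten (0.06-3 μg/μl); supernatant IL-2 by mouse IL-2 ELISA. PT-gluten: gluten digested with pepsin (pH 2.0), then trypsin/chymotrypsin (pH 6), 37°C; heat-inactivated; dialysed high-molecular-weight fraction deamidated with guinea pig transglutaminase (100 ug/ml, 1mM CaCl2, 37°C, 2h).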

PQPELPYPQPQL [α-II-gliadin 62-70]
effect of DM on presentation of the epitope: DM-suppressed epitope

QLQPFPQPELPYPQPQS [α-gliadin 57-73 Q65E]
effect of DM on presentation of the epitope: suppressed by DM in endocytic compartments
